# bCat KO growth – beta-catenin-lacking colon tumor cell growth suppression; HCT116 beta-catenin knockout viability, CellTiter-Glo, 60 h; hits give low values; viability, % at 10 µM; 140,000 compounds, 1.5% hits; AID 818;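 active = viability at or under a set limit, the compound median less 4 SD, cut at about 6% in these data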;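 note: 0% = Hyamine 1622 control at 20 µM and 100% = untreated cell control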
# HCT116 PTEN-null – growth suppressors of cells with PTEN tumor suppressor deletion; AID 827; 140,000 compounds, 1.2% hits; viability, % at 10 µM; HCT116 PTEN-null viability, CellTiter-Glo, 60 h; hits give low values;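 active = viability at or below a set limit, 4 SD under the median of all tested compounds, cut at about 3.7% in these data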;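 note: PTEN knockout HCT116 line with beta catenin targeted HCT116 as companion control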
# Lung fibro prol – blocks proliferation of human lung fibroblasts | viability, % at 10 µM | 85,000 compounds, 1.1% hits | LL 47 human lung fibroblast viability, ATP luminescence; hits give low values | AID 719;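 active = viability at or below 50% in the single dose screen; inactive = viability above 50%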;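 note: compound exposure lasted 72 h before the ATP readout; 100% = median luminescence of untreated cell-only wells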
#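 Times – overnight cell rest, 72 h compound treatment at 37 °C · Test system – human lung fibroblast line LL 47, low passage · Amount – 1,150 cells in each well · Controls – cell-only wells, no compound · Doses – 0.1% DMSO in all compound wells · Measured by – CellTiter-Glo luminescence · Buffer or medium – IMEM plus 15% FBS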
# HUVEC inhibit – blocks proliferation of human endothelial cells; 86,000 compounds, 1.1% hits; AID 648; HUVEC proliferation, CellTiter-Glo luminescence, 72 h; hits give low values; viability, % at 10 µM (by protocol);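 active = viability at or below 30%; inactive = viability above 30%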;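 note: 100% = median luminescence of DMSO-only cell control wells on each plate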
# H69AR inhibit – blocks growth of human H69AR lung tumor cells; H69AR lung tumor viability, ATP luminescence, 72 h; hits give low values; viability, % at 10 µM; 85,000 compounds, 6% hits;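 active = viability at or below 40%; inactive = viability above 40%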;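 note: multidrug resistant small cell line overexpressing MRP-1 efflux transporter; 100% = mean luminescence of untreated control wells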
# Numbers without * were called inactive; / = no result shown. Shown is part of a subset that was picked to be rich in hits.
SMILES,bCat KO growth,HCT116 PTEN-null,Lung fibro prol,HUVEC inhibit,H69AR inhibit
COc1ccc(-n2cccc2C=O)cc1,96,99,/,/,/
Oc1ccc(C=Nc2ccc3ncccc3c2)c(O)c1,1.9*,1.7*,106,83,94
CCn1c(SCc2cccc(C)c2)nnc1-c1ccc(C)cc1,69,69,101,108,85
C=CCn1c(=O)/c(=C/c2ccc(Cl)cc2)s/c1=C(/C#N)c1nnc2n1CCCCC2,48,46,83,68,22*
COc1ccc(-c2noc(-c3ccccc3C(=O)Nc3cccnc3)n2)cc1,86,80,95,87,76
COc1ccc2nc(NC(=O)CSc3nc4ccccc4o3)sc2c1,99,103,95,86,7.1*
CC(C)c1ccc(N2C(=O)CC(Sc3ncn[nH]3)C2=O)cc1 (centres undefined),100,90,104,99,83
CCC(CC)COC(=O)C(C#N)c1nc2ccccc2nc1N1CCN(CC)CC1 (centres undefined),41,43,97,3.2*,79
CCCCNc1c2c3c(cccc3n(C)c1=O)C(=O)c1ccccc1-2,39,40,83,52,16*
C[C@]12CC[C@@H]3c4ccc(O)cc4CC[C@H]3[C@@H]1CCC2=O,78,75,93,78,81
CCSc1nc(N)c(C#N)c(-c2ccco2)c1C#N,87,86,84,80,32*
COc1cc2c(cc1OC)C(C1C(=O)CC(C)CC1=O)N(C(=O)CCl)CC2 (centres undefined),84,98,/,/,/
Cc1ccc(-c2noc(CN(C(=O)Cc3ccccc3)C(C)C)n2)cc1,58,52,99,108,65
Cc1nn(-c2ccccc2)c2c1/C(=N/O)CC(C)(C)C2,87,80,97,106,30*
COc1ccc(-c2cc(C(=O)Nc3c(Cl)cc(Cl)cc3Cl)c3ccccc3n2)cc1OC,2.1*,1.8*,/,/,/
COC(=O)NC(=C(Cl)Cl)S(=O)(=O)c1ccccc1,2.6*,1.9*,34*,55,1.1*
Cc1nn(C)c(C)c1NC(=O)CSc1nc(-c2ccccc2Cl)nc2c1cnn2-c1ccccc1,89,74,95,90,30*
COc1ccc(CN2C(=O)c3ccccc3C(/C=N\OCc3ccc(C)cc3)C2=O)cc1 (centres undefined),46,42,/,/,/
COc1ccc(OC)c(/C=N/c2oc(-c3ccco3)c(-c3ccco3)c2C#N)c1,3.5*,5,94,85,43
Cc1sc(NC(=O)CSc2nnc(COc3ccc(Cl)cc3)n2C)c(C#N)c1C,77,85,87,60,31*
O=C1N=C(N2CCOCC2)S/C1=C1\C(=O)N(Cc2ccccc2)c2ccccc21,80,70,77,55,29*
COc1cc(-c2nnc3sc(-c4ccco4)nn23)cc(OC)c1OC,44,41,86,77,18*
CCOc1ccc2noc3c2c1C(=O)c1ccccc1-3,78,76,/,/,/
Cc1ccc(NC(=O)/C(=C/c2cccs2)NC(=O)c2ccco2)cc1,91,100,/,/,/
N#Cc1nc(-c2cccc3ccccc23)oc1NCCN1CCCCC1,57,47,53,5.1*,13*
SMILES,bCat KO growth,HCT116 PTEN-null,Lung fibro prol,HUVEC inhibit,H69AR inhibit
CCOc1ccc2[nH]c(=O)c(CN(Cc3ccc(C)cc3)C(=O)N3CCCC3)cc2c1,93,81,89,90,33*
COc1cc(C(=O)Nc2ccc(N3CCOCC3)cc2)ccc1OCc1c(C)noc1C,91,97,/,/,/
O=C(Nc1c(C(=O)Nc2cccc(F)c2)oc2ccccc12)c1ccc2c(c1)OCO2,74,73,71,74,24*
CCOC(=O)c1sc2nc(C)cc(C)c2c1N,67,85,102,99,102
O=C(Nc1cccc(S(=O)(=O)N2CCCCC2)c1)c1ccc2ccccc2n1,67,69,/,/,/
O=C(Nc1ccc(Oc2ccccc2)cc1)C1CCCN(c2ncccn2)C1 (centres undefined),99,92,92,85,40*
Cc1cc(C(=O)N2CCN(c3cccc(Cl)c3)CC2)c(C)o1,44,35,73,58,16*
CC(/C=N/Nc1nnc2c(n1)[nH]c1ccccc12)=C\c1ccco1,89,85,114,97,34*
Cc1cc(C)c(S(=O)(=O)Nc2cccc3nsnc23)c(C)c1,76,68,98,92,2.5*
COc1ccc(-n2nc(C(=O)Nc3ccc(OC)c(OC)c3)c3c4ccccc4n(C)c3c2=O)cc1,3.7*,3.5*,77,30,9.2*
C=CCn1c(SCC(N)=O)nnc1-c1ccccc1O,100,103,99,95,94
CCCC(=O)C1=C(O)C(C(=O)OC)C(C)(C)CC1=Nc1ccc(N)cc1 (centres undefined),89,87,97,95,81
CCn1c(SCC(=O)Nc2ccc3c(c2)c2ccccc2n3CC)nnc1-c1cnccn1,38,63,95,97,18*
Brc1ccc(-c2nc(N/N=C/c3cccnc3)c3ccccc3n2)cc1,50,39,60,61,11*
CN(C)S(=O)(=O)c1ccc(S(=O)(=O)Nc2ccc3c(c2)oc2ccccc23)cc1,96,89,102,73,85
COc1ccc(/C=C/c2cc(-c3ccc(C)cc3)o[n+]2C)cc1,1.2*,1.5*,/,/,/
Cc1cc(C)n2nc(SCC(=O)Nc3c(C)nn(-c4ccccc4)c3C)nc2n1,106,114,109,112,91
CCCS(=O)(=O)c1nnnn1-c1cccc(OC)c1,1.4*,1.3*,12*,32,1.1*
COc1ccc(OCC(=O)Nc2sc3c(c2C(=O)NCC2CCCO2)CCC3)cc1 (centres undefined),85,76,/,/,/
CCCCN=C(C)c1c(O)c2ccccc2oc1=O,96,82,/,93,99
COc1ccc(N/N=C(/C(N)=O)C2=NC(C)(C)Cc3ccccc32)cc1,51,41,/,/,/
Cc1c(CCC(=O)O)c(=O)oc2cc3occ(-c4ccc(F)cc4)c3cc12,96,90,91,104,102
N#Cc1c(N)oc(-c2ccco2)c1-c1ccco1,5.9*,12,100,93,83
Cc1cc(C)n(-c2nc3c(c(=O)n(Cc4ccc(Cl)c(Cl)c4)c(=O)n3C)n2C)n1,/,/,91,69,38*
Cc1ccc(CNC(=O)CSc2nc3[nH]ncc3c(=O)[nH]2)cc1,95,99,/,/,/
SMILES,bCat KO growth,HCT116 PTEN-null,Lung fibro prol,HUVEC inhibit,H69AR inhibit
Cc1cc(C(=O)c2ccccc2)c(NC(=O)CN2CCOCC2)s1,95,97,/,/,/
COc1ccc(C2NC(=O)c3sc(=S)n(-c4ccccc4)c3N2)cc1 (centres undefined),41,3.2*,108,72,95
Cc1ccccc1C(=O)OCCN1CCOCC1,99,100,/,/,/
CCCCOc1ccccc1NC(=O)c1ccco1,96,98,99,94,82
COc1ccc(Cl)cc1NC(=O)Cc1c(F)cccc1Cl,92,93,/,/,/
CC(C)Cn1c(N)c(C(=O)CSc2cc(Cl)ccc2Cl)c(=O)n(C)c1=O,31,39,/,/,/
Cc1cc(NC(=O)CSc2nc(-c3ccco3)cc(C(F)(F)F)n2)n(-c2ccccc2)n1,26,26,/,/,/
